Source: ChEMBL document CHEMBL4834454 (Bioorg Med Chem, 2021)

Key:
Cannabinoid receptor 1 [1] = target: T1, Cannabinoid receptor 1 (Homo sapiens, UniProt P21554); experiment: Allosteric antagonist activity at human CB1 receptor expressed in CHO-RD-HGA16 cells overexpressing Galpha16 assessed as inhibition of CP55940-stimulated calcium mobilization preincubated for 15 mins followed by agonist addition and measured every 1 sec for 90 secs by Calcium-3 dye based FLIPR assay; type: functional, cell-based
Cannabinoid receptor 1 [2] = target: T1, Cannabinoid receptor 1; experiment: Agonist activity at human CB1 receptor expressed in CHO-RD-HGA16 cells overexpressing Galpha16 assessed as stimulation of calcium mobilization measured every 1 sec for 90 secs by Calcium-3 dye based FLIPR assay relative to Emax of CP55940; type: functional, cell-based; settings: time 90.0 sec
In short: (§1)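 Agonist screen. […] They were pretreated with vehicle (BSA/DMSO/EtOH buffer) for 15 min, and a single concentration of test compound was added at 10 s. Fluorescence (485/525 nm) was read for 90 s. RFU is expressed as % of CP55,940 Emax RFU. Line 1 uses hCB1 cells; line 2 uses hCB2 cells.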

Cannabinoid receptor 2 [3] = target: T2, Cannabinoid receptor 2 (Homo sapiens, UniProt P34972); experiment: Antagonist activity at human CB2 receptor expressed in CHO-RD-HGA16 cells overexpressing Galpha16 assessed as inhibition of CP55940-stimulated calcium mobilization at 10 uM preincubated for 15 mins followed by agonist addition and measured every 1 sec for 90 secs by Calcium-3 dye based FLIPR assay; type: functional, cell-based; settings: time 990.0 sec
Cannabinoid receptor 2 [4] = target: T2, Cannabinoid receptor 2; experiment: Antagonist activity at human CB2 receptor expressed in CHO-RD-HGA16 cells overexpressing Galpha16 assessed as inhibition of CP55940-stimulated calcium mobilization preincubated for 15 mins followed by agonist addition and measured every 1 sec for 90 secs by Calcium-3 dye based FLIPR assay; type: functional, cell-based
Cannabinoid receptor 2 [5] = target: T2, Cannabinoid receptor 2; experiment: Agonist activity at human CB2 receptor expressed in CHO-RD-HGA16 cells overexpressing Galpha16 assessed as stimulation of calcium mobilization measured every 1 sec for 90 secs by Calcium-3 dye based FLIPR assay relative to Emax of CP55940; type: functional, cell-based; settings: time 90.0 sec; in short: as §1
Cannabinoid receptor 1 [6] = target: T1, Cannabinoid receptor 1; experiment: Allosteric antagonist activity at N-terminal 3HA-tagged human CB1 receptor expressed in HEK293 cells assessed as reduction in CP55940-stimulated inhibition of forskolin-induced cAMP accumulation measured for 20 mins by BRET assay; type: functional, cell-based
Cannabinoid receptor 1 [7] = target: T1, Cannabinoid receptor 1; experiment: biochemical

T2 sequence (P34972 whole entry): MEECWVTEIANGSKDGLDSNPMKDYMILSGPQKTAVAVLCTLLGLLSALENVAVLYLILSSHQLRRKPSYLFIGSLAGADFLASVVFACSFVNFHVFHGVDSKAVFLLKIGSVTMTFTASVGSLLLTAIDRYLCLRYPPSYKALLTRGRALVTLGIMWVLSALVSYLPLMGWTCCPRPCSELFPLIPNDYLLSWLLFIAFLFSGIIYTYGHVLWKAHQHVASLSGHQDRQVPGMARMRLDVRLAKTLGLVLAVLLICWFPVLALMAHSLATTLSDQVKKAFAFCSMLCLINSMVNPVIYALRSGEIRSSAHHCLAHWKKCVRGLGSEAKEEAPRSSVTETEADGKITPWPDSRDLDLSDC
T1 sequence (P21554 whole entry): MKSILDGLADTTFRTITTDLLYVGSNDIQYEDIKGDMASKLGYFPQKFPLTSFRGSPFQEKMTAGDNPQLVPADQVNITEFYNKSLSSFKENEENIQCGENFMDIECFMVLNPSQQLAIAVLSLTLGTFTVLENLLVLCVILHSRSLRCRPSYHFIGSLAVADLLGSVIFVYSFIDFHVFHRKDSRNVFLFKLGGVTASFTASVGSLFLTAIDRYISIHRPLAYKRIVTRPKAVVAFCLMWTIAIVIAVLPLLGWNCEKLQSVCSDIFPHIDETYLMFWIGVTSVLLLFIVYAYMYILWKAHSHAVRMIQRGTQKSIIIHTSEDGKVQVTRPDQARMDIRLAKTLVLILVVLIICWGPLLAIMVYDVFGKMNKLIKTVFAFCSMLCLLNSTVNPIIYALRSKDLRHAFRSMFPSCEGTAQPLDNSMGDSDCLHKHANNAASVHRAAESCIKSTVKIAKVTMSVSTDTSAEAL

| Compound | IC50 (Cannabinoid receptor 1 [1]) [µM] | Activity (Cannabinoid receptor 1 [2]) [%] | inhibition (Cannabinoid receptor 2 [3]) [%] | IC50 (Cannabinoid receptor 2 [4]) [µM] | Activity (Cannabinoid receptor 2 [5]) [%] | IC50 (Cannabinoid receptor 1 [6]) [µM] | IC50 (Cannabinoid receptor 1 [7]) [µM] |
| --- | --- | --- | --- | --- | --- | --- | --- |
| CC(=O)NCCNC(=O)Nc1ccc(Cl)cc1 | 1.58 | < 30 | < 50 | > 10 | < 10 | – | – |
| O=C(NCCc1ccncc1)Nc1ccc(Cl)cc1 | – | < 30 | < 50 | > 10 | < 10 | – | – |
| CCN(CC)c1ccc(CCNC(=O)Nc2ccc(Cl)cc2)cc1 | 3.16 | < 30 | < 50 | > 10 | < 10 | – | – |
| CCc1c(C(=O)NCCc2ccc(N3CCCCC3)cc2)[nH]c2ccc(Cl)cc12 | 0.794 | – | < 50 | > 10 | < 10 | 0.158 | 1 |
| CN1CCN(CCNC(=O)Nc2ccc(Cl)cc2)CC1 | – | < 30 | < 50 | > 10 | < 10 | – | – |
| Cc1ccc(CCNC(=O)Nc2ccc(Cl)cc2)o1 | – | < 30 | < 50 | > 10 | < 10 | – | – |
| O=C(NCC(F)(F)c1ccccc1)Nc1ccc(Cl)cc1 | – | < 30 | < 50 | > 10 | < 10 | – | – |
| O=C(Nc1ccc(Cl)cc1)Nc1cccc(-c2cccc(N3CCCC3)n2)c1 | – | < 30 | – | > 10 | < 10 | – | – |
| O=C(NCCc1cccs1)Nc1ccc(Cl)cc1 | – | < 30 | < 50 | > 10 | < 10 | – | – |
| O=C(NCCN1CCOCC1)Nc1ccc(Cl)cc1 | – | < 30 | < 50 | > 10 | < 10 | – | – |
| O=C(NCc1ccccc1)Nc1ccc(Cl)cc1 | – | < 30 | < 50 | > 10 | < 10 | – | – |
| O=C(NCCN1CCCCC1)Nc1ccc(Cl)cc1 | – | < 30 | < 50 | > 10 | < 10 | – | – |
| CC(C)(CNC(=O)Nc1ccc(Cl)cc1)c1ccccc1 | – | < 30 | < 50 | > 10 | < 10 | – | – |
| CC(C)(Cc1ccccc1)NC(=O)Nc1ccc(Cl)cc1 | – | < 30 | < 50 | > 10 | < 10 | – | – |
| O=C(NCCN1CCCC1)Nc1ccc(Cl)cc1 | – | < 30 | < 50 | > 10 | < 10 | – | – |
| O=C(NC[C@H]1C[C@@H]1c1ccccc1)Nc1ccc(Cl)cc1 (relative stereo) | – | < 30 | < 50 | > 10 | < 10 | – | – |
| O=C(NCCc1ccc(N2CCCCC2)cc1)Nc1ccc(Cl)cc1 | 0.794 | – | < 50 | > 10 | < 10 | – | 1.26 |
| O=C(NCCc1ccccc1)Nc1ccc(Cl)cc1 | 0.2 | – | < 50 | > 10 | < 10 | 3.16 | 6.31 |
| O=C(NCCc1cccnc1)Nc1ccc(Cl)cc1 | – | < 30 | < 50 | > 10 | < 10 | – | – |
| O=C(NCCc1ccccn1)Nc1ccc(Cl)cc1 | 3.98 | < 30 | < 50 | > 10 | < 10 | – | – |
| O=C(NCCc1ccc(N2CCCC2)cc1)Nc1ccc(Cl)cc1 | 0.794 | < 30 | < 50 | > 10 | < 10 | – | 39.8 |
| O=C(NCC1(c2ccccc2)CC1)Nc1ccc(Cl)cc1 | 5.01 | < 30 | < 50 | > 10 | < 10 | – | – |
| O=C(Nc1ccc(Cl)cc1)NC1(Cc2ccccc2)CC1 | – | < 30 | < 50 | > 10 | < 10 | – | – |
| O=C(NCCc1ccsc1)Nc1ccc(Cl)cc1 | – | < 30 | < 50 | > 10 | < 10 | – | – |
| CN(C)c1ccc(CCNC(=O)Nc2ccc(Cl)cc2)cc1 | 0.251 | < 30 | < 50 | > 10 | < 10 | 2.51 | 15.8 |
| O=C(NCCCc1ccccc1)Nc1ccc(Cl)cc1 | 3.98 | < 30 | < 50 | > 10 | < 10 | – | – |
